Results: ChEMBL document CHEMBL1154548, “Synthesis and initial evaluation of novel, non-peptidic antagonists of the alpha(v)-integrins alpha(v)beta(3) and alpha(v)beta(5)” (Bioorg Med Chem Lett, 2009)

How the values were obtained:
[1] = molecular target: Integrin alpha-V/beta-3 (Homo sapiens, UniProt P05106+P06756); assay: Binding affinity to human integrin alphavbeta3 receptor by TRF assay
Summary of the method: (§1)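 Wells were coated with αvβ3 or αvβ5 overnight at 4 °C in buffer A (50 mM Tris–HCl pH 7.4, 100 mM NaCl, 1 mM each MgCl₂, CaCl₂, MnCl₂), then blocked with 1% BSA for 1 h at RT. Compound and 20 nM Eu³⁺-vitronectin in buffer A plus DTPA and 0.05% BSA were added for 1 h at RT. Wells were washed, enhancement solution was added for 10 min with shaking, and time-resolved fluorescence was read.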

[2] = molecular target: Integrin alpha-V (Homo sapiens, UniProt P06756+P18084); assay: Binding affinity to human integrin alphavbeta5 receptor by TRF assay; summary of the method: as §1
[3] = molecular target: Integrin alpha-IIb/beta-3 (Homo sapiens, UniProt P05106+P08514); assay: Binding affinity to human integrin […] receptor by TRF assay; type: protein-complex assay
Summary of the method: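 Purified αIIbβ3 coated overnight at 4 °C in buffer A (50 mM Tris–HCl pH 7.4, 100 mM NaCl, 1 mM each MgCl₂, CaCl₂, MnCl₂), then blocked with 1% BSA for 1 h at RT. Compound plus 20 nM Eu³⁺-fibrinogen in buffer A with DTPA and 0.05% BSA, 1 h at RT. After washing, enhancement solution was added for 10 min with shaking and time-resolved fluorescence was read.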

[4] = tested on: HUVEC; assay: Inhibition of FGF-induced HUVEC proliferation after 48 hrs; type: functional, cell-based; conditions: Homo sapiens
Summary of the method: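 HUVEC were seeded at 1000 cells/well in complete EBM-2 and cultured 24 h at 37 °C with 5% CO₂. Medium was replaced with EBM-2 containing 2% FBS, 3 ng/mL FGF and compound, and cells were grown a further 48 h. Cells were fixed in glutaraldehyde, stained with crystal violet, destained in acetic acid and read by absorbance at 595. Means of two experiments with SD.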

[5] = tested on: HUVEC; assay: Inhibition of VEGF-induced HUVEC proliferation after 48 hrs; type: functional, cell-based; conditions: Homo sapiens
[6] = tested on: HUVEC; assay: Inhibition of HUVEC migration after 4 hrs; type: functional, cell-based; conditions: Homo sapiens
Summary of the method: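 Boyden-chamber filters were coated with vitronectin in HEPES/NaCl/divalent-cation buffer for 1 h at 37 °C, then blocked with 2% BSA for 1 h. HUVEC were added to the upper chamber at 20,000/well in migration buffer with or without compound and incubated 4 h at 37 °C. Non-migrated cells were removed; migrated cells were fixed, stained with crystal violet, photographed and quantified. Means of two experiments with SD.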

[7] = Apparent permeability across human Caco-2 cells; type: ADME, cell-based

Chain of Integrin alpha-V (P06756 whole entry, one chain of several): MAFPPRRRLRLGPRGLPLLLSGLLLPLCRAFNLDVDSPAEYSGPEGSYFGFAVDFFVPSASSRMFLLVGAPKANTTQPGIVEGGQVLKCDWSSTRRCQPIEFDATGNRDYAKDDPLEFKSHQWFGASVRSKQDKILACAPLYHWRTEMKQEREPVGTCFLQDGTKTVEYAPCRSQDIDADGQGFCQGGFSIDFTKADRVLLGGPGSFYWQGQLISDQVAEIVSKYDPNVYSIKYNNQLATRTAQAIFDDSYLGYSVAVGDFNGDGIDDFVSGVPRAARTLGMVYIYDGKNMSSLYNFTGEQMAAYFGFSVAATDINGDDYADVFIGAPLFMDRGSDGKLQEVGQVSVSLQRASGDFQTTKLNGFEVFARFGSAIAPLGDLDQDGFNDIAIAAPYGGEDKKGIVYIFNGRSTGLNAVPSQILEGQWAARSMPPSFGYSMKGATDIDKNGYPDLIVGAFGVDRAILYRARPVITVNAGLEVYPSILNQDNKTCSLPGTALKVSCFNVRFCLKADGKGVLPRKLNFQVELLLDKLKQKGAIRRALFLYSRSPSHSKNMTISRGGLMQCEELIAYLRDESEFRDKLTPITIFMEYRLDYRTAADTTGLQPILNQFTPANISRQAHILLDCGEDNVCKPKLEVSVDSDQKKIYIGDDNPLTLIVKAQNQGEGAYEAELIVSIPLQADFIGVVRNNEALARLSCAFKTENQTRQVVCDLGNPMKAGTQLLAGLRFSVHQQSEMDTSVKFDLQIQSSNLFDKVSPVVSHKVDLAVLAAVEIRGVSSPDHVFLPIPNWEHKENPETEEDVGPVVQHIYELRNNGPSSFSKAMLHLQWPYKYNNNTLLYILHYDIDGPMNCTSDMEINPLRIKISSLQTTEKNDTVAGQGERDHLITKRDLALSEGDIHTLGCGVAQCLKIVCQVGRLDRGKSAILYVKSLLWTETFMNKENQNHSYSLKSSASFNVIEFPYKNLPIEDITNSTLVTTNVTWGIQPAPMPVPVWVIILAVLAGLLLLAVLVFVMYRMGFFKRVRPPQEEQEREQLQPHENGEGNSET
Chain of Integrin alpha-IIb/beta-3 (P05106 27-788 limits assumed): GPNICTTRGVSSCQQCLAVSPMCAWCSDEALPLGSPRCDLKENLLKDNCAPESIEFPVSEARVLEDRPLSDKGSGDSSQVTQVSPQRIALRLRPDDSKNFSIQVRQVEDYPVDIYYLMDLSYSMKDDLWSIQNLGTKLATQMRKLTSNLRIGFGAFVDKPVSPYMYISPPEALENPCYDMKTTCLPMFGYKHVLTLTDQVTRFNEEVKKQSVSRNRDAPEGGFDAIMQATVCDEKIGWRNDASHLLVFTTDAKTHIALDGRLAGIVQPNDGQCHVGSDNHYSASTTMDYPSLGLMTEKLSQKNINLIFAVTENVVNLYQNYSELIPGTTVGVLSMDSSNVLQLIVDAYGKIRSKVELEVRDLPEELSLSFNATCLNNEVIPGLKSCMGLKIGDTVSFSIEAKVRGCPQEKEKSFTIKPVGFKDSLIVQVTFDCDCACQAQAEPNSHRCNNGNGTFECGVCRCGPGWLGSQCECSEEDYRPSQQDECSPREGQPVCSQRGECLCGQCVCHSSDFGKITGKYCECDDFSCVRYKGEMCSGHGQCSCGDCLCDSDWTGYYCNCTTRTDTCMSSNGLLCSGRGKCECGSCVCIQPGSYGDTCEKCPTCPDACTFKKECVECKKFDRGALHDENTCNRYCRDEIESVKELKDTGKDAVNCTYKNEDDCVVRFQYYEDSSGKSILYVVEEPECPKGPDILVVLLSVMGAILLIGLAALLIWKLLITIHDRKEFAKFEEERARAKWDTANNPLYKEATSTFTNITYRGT
Chain of Integrin alpha-IIb/beta-3 (P08514 32-887 limits assumed): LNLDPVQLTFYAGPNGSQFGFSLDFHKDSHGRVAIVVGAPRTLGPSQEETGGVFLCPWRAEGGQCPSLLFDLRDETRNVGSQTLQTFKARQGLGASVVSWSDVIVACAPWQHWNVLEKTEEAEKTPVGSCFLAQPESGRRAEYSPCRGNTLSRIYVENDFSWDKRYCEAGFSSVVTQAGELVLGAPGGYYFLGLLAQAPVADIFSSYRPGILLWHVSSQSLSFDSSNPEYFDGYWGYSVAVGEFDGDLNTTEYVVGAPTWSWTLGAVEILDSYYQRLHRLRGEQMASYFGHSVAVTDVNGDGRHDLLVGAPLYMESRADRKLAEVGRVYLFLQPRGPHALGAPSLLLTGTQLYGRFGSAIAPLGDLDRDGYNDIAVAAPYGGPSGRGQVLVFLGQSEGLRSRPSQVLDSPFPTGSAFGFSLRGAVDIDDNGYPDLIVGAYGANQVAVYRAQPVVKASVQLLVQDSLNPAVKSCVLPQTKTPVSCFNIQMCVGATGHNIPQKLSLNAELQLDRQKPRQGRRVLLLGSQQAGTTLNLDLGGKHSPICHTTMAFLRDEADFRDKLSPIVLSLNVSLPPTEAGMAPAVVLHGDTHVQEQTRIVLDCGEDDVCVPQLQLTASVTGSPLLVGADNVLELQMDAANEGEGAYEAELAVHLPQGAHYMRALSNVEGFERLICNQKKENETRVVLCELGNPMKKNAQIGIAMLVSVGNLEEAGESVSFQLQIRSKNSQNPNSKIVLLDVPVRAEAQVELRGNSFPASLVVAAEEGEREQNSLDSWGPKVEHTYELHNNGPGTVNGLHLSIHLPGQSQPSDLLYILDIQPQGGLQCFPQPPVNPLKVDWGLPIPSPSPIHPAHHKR
Chain of Integrin alpha-IIb/beta-3 (P08514 891-1039 limits assumed): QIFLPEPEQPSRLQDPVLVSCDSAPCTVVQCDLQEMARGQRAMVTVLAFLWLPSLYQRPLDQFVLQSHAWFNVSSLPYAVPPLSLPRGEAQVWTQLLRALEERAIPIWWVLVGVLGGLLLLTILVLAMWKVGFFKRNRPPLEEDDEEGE
Chain of Integrin alpha-V/beta-3 (P05106 27-788 limits assumed): as the sequence (P05106 27-788 limits assumed) above
Chain of Integrin alpha-V/beta-3 (P06756 31-889 limits assumed): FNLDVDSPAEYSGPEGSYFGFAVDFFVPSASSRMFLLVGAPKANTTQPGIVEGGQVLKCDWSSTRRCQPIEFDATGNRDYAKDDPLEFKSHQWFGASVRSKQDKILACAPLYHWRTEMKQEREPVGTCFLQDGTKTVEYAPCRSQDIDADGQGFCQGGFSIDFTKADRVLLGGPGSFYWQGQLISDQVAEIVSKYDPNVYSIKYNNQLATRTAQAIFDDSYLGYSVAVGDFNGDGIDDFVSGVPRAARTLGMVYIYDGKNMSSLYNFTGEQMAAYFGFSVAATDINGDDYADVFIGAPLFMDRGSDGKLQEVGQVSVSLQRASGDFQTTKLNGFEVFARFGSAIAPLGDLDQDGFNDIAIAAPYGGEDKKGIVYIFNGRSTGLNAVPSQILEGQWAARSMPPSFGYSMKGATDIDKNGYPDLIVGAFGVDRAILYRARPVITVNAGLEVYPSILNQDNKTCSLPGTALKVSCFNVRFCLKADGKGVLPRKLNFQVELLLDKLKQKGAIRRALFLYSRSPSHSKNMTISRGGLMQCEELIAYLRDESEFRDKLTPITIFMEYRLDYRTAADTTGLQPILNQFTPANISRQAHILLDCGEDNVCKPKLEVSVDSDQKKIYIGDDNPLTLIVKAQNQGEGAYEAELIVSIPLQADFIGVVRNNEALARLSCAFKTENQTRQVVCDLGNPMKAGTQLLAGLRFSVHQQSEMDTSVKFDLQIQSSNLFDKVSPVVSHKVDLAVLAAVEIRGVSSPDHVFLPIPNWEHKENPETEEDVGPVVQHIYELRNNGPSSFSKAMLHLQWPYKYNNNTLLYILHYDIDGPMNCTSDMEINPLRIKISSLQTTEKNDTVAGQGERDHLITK
Chain of Integrin alpha-V/beta-3 (P06756 891-1048 limits assumed): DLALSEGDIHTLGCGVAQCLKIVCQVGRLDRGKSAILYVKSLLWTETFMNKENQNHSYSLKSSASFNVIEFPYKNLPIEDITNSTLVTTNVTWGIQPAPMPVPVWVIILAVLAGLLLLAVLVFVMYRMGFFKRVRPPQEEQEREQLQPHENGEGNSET

SMILES | IC50 [1] [nM] | IC50 [2] [nM] | IC50 [3] [nM] | IC50 [4] [nM] | IC50 [5] [nM] | IC50 [6] [nM] | Papp [7] [×10⁻⁶ cm/s]
Cn1c(N)nc2c(Oc3ccc(C(=O)NCCC(=O)O)cc3)cccc21 | 230 | 2050 | – | – | – | – | –
Cn1c(N)nc2c(Oc3ccc4c(c3)CN(CCC(=O)O)C4=O)cccc21 | 180 | 4800 | > 10000 | – | – | – | –
Cn1c(N)nc2c(Oc3ccc4c(c3)CCN(CCC(=O)O)C4=O)cccc21 | 39 | 600 | > 10000 | – | – | – | –
O=C(O)CCN1CCc2cc(Oc3cccc4c3nc3n4CCCN3)ccc2C1=O | 7 | 310 | 6300 | – | – | – | –
O=C(O)CC(c1ccc2c(c1)OCO2)N1CCc2cc(Oc3cccc4c3nc3n4CCCN3)ccc2C1=O (stereo not given) | 2 | 14 | 167 | 2900 | 1100 | 40 | 8.96
O=C(O)CC(c1cccnc1)N1CCc2cc(Oc3cccc4c3nc3n4CCCN3)ccc2C1=O (stereo not given) | 1 | 5 | 323 | 1100 | 4300 | 37 | –
Cn1c(N)nc2c(Oc3ccc4c(c3)CCCN(CCC(=O)O)C4=O)cccc21 | 370 | 4300 | > 10000 | – | – | – | –
CC(C)[C@@H]1NC(=O)[C@@H](Cc2ccccc2)NC(=O)[C@H](CC(=O)O)NC(=O)CNC(=O)[C@H](CCCN=C(N)N)NC1=O [CYCLORGDFV] | – | – | – | 3100 | 4500 | 530 | –
